# Results from ChEMBL document CHEMBL1134454, “Synthesis and evaluation of oxodioxolenylmethyl carbamate prodrugs of pseudomycins” (2001).
# Bridge positions count the residues as written; N and C are the ends. Square brackets hold non-standard residues; d marks the D form. Peptide text beside a SMILES is read from it. * marks the point of attachment. Tetradecanoyl(3R-OH) = CCCCCCCCCCC[C@@H](O)CC(=O)*; Asp(3S-OH) = N[C@H](C(=O)O)[C@H](O)C(=O)O; Thr(4-Cl) = N[C@H](C(=O)O)[C@H](O)CCl; aThr = C[C@H](O)[C@H](N)C(=O)O; dDab = NCC[C@@H](N)C(=O)O; Dab = NCC[C@H](N)C(=O)O; Dhb = C/C=C(\N)C(=O)O
# Legend:
# [1] = test system: Candida albicans; experiment: In vitro potency against Candida albicans; assay type: functional
# Procedure, shortened: (§1)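 Broth microdilution in Sabouraud broth. Compounds were dissolved in DMSO and diluted to 20 μg/mL final in the first well, then serially 2-fold. Yeasts were grown on Sabouraud dextrose agar at 35 °C for 24 h, suspended in saline and adjusted to 2×10^5/mL in broth. A. fumigatus spores were taken from potato dextrose agar mycelia into 0.1% Tween 80/saline. MIC was the lowest concentration giving 90–100% visible growth inhibition versus controls.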
# [2] = test system: Cryptococcus neoformans; experiment: In vitro potency against Cryptococcus neoformans; assay type: functional; procedure, shortened: as §1
# [3] = species on record: Mus musculus; experiment: Evaluated for tail vein toxicity assay in male ICR mice; Positive; assay type: functional, organism-based
# [4] = species on record: Mus musculus; experiment: Drug concentration required to achieve 50% survival of fungal infection compared with untreated animals in experiment 1.; assay type: functional
# Procedure, shortened: (§2)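 Outbred male ICR mice (18–20 g), X-irradiated 400 r 24 h before infection. C. albicans A26 blastospores, 2×10^6 per mouse, given iv by lateral tail vein. Dosed 0.2 mL at 20, 10 and 5 mg/kg at 0, 4, 24 and 48 h post-infection, in 4.0% hydroxypropyl cyclodextrin/sodium acetate pH 7.0/1.75% dextrose. Survival followed 7 days; ED50 by Reed and Muench.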
# [5] = test system: Aspergillus fumigatus; experiment: In vitro potency against Aspergillus fumigatus; assay type: functional; procedure, shortened: as §1
# [6] = species on record: Mus musculus; experiment: Drug concentration required to achieve 50% survival of fungal infection compared with untreated animals in experiment 2.; assay type: functional; procedure, shortened: as §2
# [7] = species on record: Mus musculus; experiment: Evaluated for tail vein toxicity assay in male ICR mice; Negative; assay type: functional, organism-based
# [8] = species on record: Mus musculus; experiment: Evaluated for tail vein toxicity assay in male ICR mice; Partial positive; assay type: functional, organism-based
SMILES,MIC [1] [mg/L],MIC [2] [mg/L],Activity [3],ED50 [4] [mg/kg],MIC [5] [mg/L],ED50 [6] [mg/kg],Activity [7],Activity [8]
C/C=C1\NC(=O)[C@H]([C@H](C)O)NC(=O)[C@H](CCN)NC(=O)[C@H](CCCCN)NC(=O)[C@H](CC(=O)O)NC(=O)[C@@H](CCN)NC(=O)[C@@H](NC(=O)C[C@H](O)CCCCCCCCCCCCC)COC(=O)[C@H]([C@H](O)CCl)NC(=O)[C@H]([C@H](O)C(=O)O)NC1=O,0.312,< 0.02,Positive,7.8,10,12.4,,
C/C=C1\NC(=O)[C@H]([C@H](C)O)NC(=O)[C@H](CCN)NC(=O)[C@H](CCCCN)NC(=O)[C@H](CC(=O)O)NC(=O)[C@@H](CCN)NC(=O)[C@@H](NC(=O)C[C@H](O)CCCCCCCCCCC)COC(=O)[C@H]([C@H](O)CCl)NC(=O)[C@H]([C@H](O)C(=O)O)NC1=O [PSEUDOMYCIN B] ({Tetradecanoyl(3R-OH)}-S[dDab]DK[Dab][aThr][Dhb][Asp(3S-OH)][Thr(4-Cl)]; ester 1-C),0.625,0.078,Positive,,> 20,3.8,,
C/C=C1\NC(=O)[C@H]([C@H](C)O)NC(=O)[C@H](CCNC(=O)OCc2oc(=O)oc2C)NC(=O)[C@H](CCCCNC(=O)OCc2oc(=O)oc2C)NC(=O)[C@H](CC(=O)O)NC(=O)[C@@H](CCNC(=O)OCc2oc(=O)oc2C)NC(=O)[C@@H](NC(=O)C[C@H](O)CCCCCCCCCCC)COC(=O)[C@H]([C@H](O)CCl)NC(=O)[C@H]([C@H](O)C(=O)O)NC1=O,> 20,10,,6.85,> 20,7.8,Negative,
C/C=C1\NC(=O)[C@H]([C@H](C)O)NC(=O)[C@H](CCNC(=O)OCc2oc(=O)oc2C)NC(=O)[C@H](CCCCN)NC(=O)[C@H](CC(=O)O)NC(=O)[C@@H](CCN)NC(=O)[C@@H](NC(=O)C[C@H](O)CCCCCCCCCCC)COC(=O)[C@H]([C@H](O)CCl)NC(=O)[C@H]([C@H](O)C(=O)O)NC1=O,5,1.3,,5.95,> 20,,Negative,
C/C=C1\NC(=O)[C@H]([C@H](C)O)NC(=O)[C@H](CCN)NC(=O)[C@H](CCCCNC(=O)OCc2oc(=O)oc2C)NC(=O)[C@H](CC(=O)O)NC(=O)[C@@H](CCNC(=O)OCc2oc(=O)oc2C)NC(=O)[C@@H](NC(=O)C[C@H](O)CCCCCCCCCCC)COC(=O)[C@H]([C@H](O)CCl)NC(=O)[C@H]([C@H](O)C(=O)O)NC1=O,5,0.3,,7.07,> 20,,,Partial positive
C/C=C1\NC(=O)[C@H]([C@H](C)O)NC(=O)[C@H](CCN)NC(=O)[C@H](CCCCNC(=O)OCc2oc(=O)oc2C)NC(=O)[C@H](CC(=O)O)NC(=O)[C@@H](CCNC(=O)OCc2oc(=O)oc2C)NC(=O)[C@@H](NC(=O)C[C@H](O)CCCCCCCCCCCCC)COC(=O)[C@H]([C@H](O)CCl)NC(=O)[C@H]([C@H](O)C(=O)O)NC1=O,,,,> 20,,,,Partial positive
C/C=C1\NC(=O)[C@H]([C@H](C)O)NC(=O)[C@H](CCNC(=O)OCc2oc(=O)oc2C)NC(=O)[C@H](CCCCN)NC(=O)[C@H](CC(=O)O)NC(=O)[C@@H](CCN)NC(=O)[C@@H](NC(=O)C[C@H](O)CCCCCCCCCCCCC)COC(=O)[C@H]([C@H](O)CCl)NC(=O)[C@H]([C@H](O)C(=O)O)NC1=O,,,,9,,,,Partial positive
C/C=C1\NC(=O)[C@H]([C@H](C)O)NC(=O)[C@H](CCNC(=O)OCc2oc(=O)oc2C)NC(=O)[C@H](CCCCNC(=O)OCc2oc(=O)oc2C)NC(=O)[C@H](CC(=O)O)NC(=O)[C@@H](CCNC(=O)OCc2oc(=O)oc2C)NC(=O)[C@@H](NC(=O)C[C@H](O)CCCCCCCCCCCCC)COC(=O)[C@H]([C@H](O)CCl)NC(=O)[C@H]([C@H](O)C(=O)O)NC1=O,> 20,5,,12.4,> 20,10.8,Negative,
